From ChEMBL document CHEMBL1139427, “Inhibition of IkappaB kinase-beta and anticancer activities of novel chalcone adamantyl arotinoids” (J Med Chem, 2008)
Calls of active or inactive are those of the source. The rule behind the calls is not given here.

Columns and labels:
[1] = biological target: T1, Inhibitor of nuclear factor kappa-B kinase subunit beta (Homo sapiens) (UniProt O14920); assay: Inhibition of purified recombinant histidine-HA-tagged IKK-beta expressed in SF9 cells at 20 uM
T1 sequence (whole entry): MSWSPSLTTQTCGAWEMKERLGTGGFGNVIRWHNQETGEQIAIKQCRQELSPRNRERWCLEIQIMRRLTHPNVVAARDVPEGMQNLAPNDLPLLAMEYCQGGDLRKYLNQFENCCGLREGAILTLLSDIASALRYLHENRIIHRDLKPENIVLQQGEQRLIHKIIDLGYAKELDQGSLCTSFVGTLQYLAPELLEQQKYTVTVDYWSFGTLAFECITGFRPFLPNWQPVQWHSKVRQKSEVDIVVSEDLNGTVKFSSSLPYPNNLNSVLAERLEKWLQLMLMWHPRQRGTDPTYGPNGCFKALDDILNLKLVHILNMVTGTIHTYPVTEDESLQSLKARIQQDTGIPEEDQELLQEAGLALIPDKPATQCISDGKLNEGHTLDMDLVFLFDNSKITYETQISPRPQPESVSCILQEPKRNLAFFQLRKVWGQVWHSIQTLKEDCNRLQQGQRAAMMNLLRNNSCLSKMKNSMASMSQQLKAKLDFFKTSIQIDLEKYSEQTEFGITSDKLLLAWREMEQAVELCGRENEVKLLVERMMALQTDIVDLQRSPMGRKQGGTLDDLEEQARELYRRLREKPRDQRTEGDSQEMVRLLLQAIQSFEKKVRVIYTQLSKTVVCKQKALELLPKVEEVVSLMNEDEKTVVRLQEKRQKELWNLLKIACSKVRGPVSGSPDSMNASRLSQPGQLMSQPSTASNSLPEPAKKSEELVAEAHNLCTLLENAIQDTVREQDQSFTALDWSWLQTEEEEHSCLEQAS
Method in brief: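 (His)6-HA-IKKβ expressed in baculovirus-infected Sf9 cells and Ni-resin purified. 100 ng enzyme in MOPS pH 7.0 buffer with 5 µg GST-IκBα, 10 mM MgCl₂, 6.25 µM ATP (Km level) plus ³²P-γ-ATP. Compound (20 µM) preincubated with enzyme/substrate before ATP/Mg addition. 30 min at 30 °C, stopped with phosphoric acid, filter-bound radioactivity counted. No-enzyme background subtracted; activity as ratio to control. Two to four experiments in triplicate.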

Jurkat [2] = assay: Antiproliferative activity against retinoid related molecule-sensitive human Jurkat cells after 24 hrs by MTT assay; type: functional, cell-based
Method in brief: (§1)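 MTT viability assay. PC-3, T-47D and MDA-MB-468 seeded at 5000/well the day before, switched to 0.5% FBS medium at treatment. Jurkat seeded at 10 000/well (10⁵ cells/mL) in RPMI with 0.5% FBS. Compound 0.125-8 µM from DMSO stocks; DMSO ≤0.1% as control. Jurkat 24 h, others 48 h. MTT 4 h at 37 °C, SDS/HCl solubilization, A595. IC50 from two experiments in triplicate.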

[3] = test system: Retinoid X receptor RXR-alpha (Mus musculus); assay: Inhibition of 9-cis-retinoic acid-mediated mouse RXRalpha activation expressed in african green monkey CV1 cells; details: CV-1
MDA-MB-468 [4] = assay: Antiproliferative activity against estrogen-independent human MDA-MB-468 cells at 2 uM after 72 hrs by MTT assay
[5] = biological target: T2, Retinoic acid receptor alpha (Homo sapiens) (UniProt P10276); assay: Antagonist activity at human RARalpha expressed in african green monkey CV1 cells assessed as all-trans-retinoic acid-stimulated Gal4 transactivation activity by luciferase reporter gene assay; type: functional, cell-based; details: CV-1
T2 sequence (whole entry): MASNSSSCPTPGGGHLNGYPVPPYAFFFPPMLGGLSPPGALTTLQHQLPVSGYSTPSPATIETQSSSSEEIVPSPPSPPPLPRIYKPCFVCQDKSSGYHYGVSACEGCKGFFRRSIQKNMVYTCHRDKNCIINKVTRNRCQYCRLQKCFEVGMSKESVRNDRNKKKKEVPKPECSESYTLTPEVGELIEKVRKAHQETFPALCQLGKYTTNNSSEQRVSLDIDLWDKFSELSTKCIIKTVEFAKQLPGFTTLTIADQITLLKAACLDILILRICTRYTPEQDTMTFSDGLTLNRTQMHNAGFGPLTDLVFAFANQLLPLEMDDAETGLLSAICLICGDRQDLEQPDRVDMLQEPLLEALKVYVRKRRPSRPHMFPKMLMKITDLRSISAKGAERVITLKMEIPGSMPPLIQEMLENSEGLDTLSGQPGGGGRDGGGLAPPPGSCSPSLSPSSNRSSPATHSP
Method in brief: (§2)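 Same Gal4-RAR LBD/UAS-luciferase CV-1 transfection, 5% charcoal-treated FBS medium. Cells stimulated with 0.2 µM ATRA alone or with 2 µM compound (10-fold molar excess). Readout after 6 h (RARα, RARβ) or 20 h (RARγ). Luciferase normalized to β-galactosidase, as % of ATRA maximum; mean ± SD, ≥2 experiments in triplicate.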

T47D = assay: Antiproliferative activity against estrogen-dependent human T47D cells after 48 hrs by MTT assay; type: functional, cell-based; method in brief: as §1
[6] = biological target: T2, Retinoic acid receptor alpha (Homo sapiens); assay: Activity at human RARalpha expressed in african green monkey CV1 cells assessed as enhanced Gal4 transactivation activity by luciferase reporter gene assay; type: cell-based; details: CV-1
Method in brief: (§3)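 Gal4 DBD fused to human RAR LBD (α 156-462, β 149-448, γ 158-454), cotransfected into CV-1 cells (20 000/well) with UAS-luciferase and β-galactosidase vectors. 16 h later, medium with 5% charcoal-treated FBS; compound at 2 µM alone, ATRA 1 µM reference. Read after 6 h (RARα, RARβ) or 20 h (RARγ). Normalized luciferase as % of ATRA maximum; mean ± SD, ≥2 experiments in triplicate.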

Jurkat [7] = assay: Induction of apoptosis in human Jurkat cells assessed as enhanced DEVDase activity after 4 hrs by fluorescence enzymatic assay; type: functional, cell-based
Method in brief: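 Jurkat cells (40 000/well, 10⁶ cells/mL) in RPMI with 0.5% FBS, treated 4 h (2 or 4 µM). Lysed in PIPES/NP-40 buffer 30 min at 4 °C, then diluted into HEPES/CHAPS caspase buffer with 100 µM Ac-DEVD-AFC. AFC release read every 2 min over 30 min at 37 °C (ex 390/em 510 nm). Two experiments in triplicate, mean ± SD.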

[8] = biological target: T3, Retinoic acid receptor gamma (Homo sapiens) (UniProt P13631); assay: Activity at human RARgamma expressed in african green monkey CV1 cells assessed as enhanced Gal4 transactivation activity by luciferase reporter gene assay; type: cell-based; details: CV-1; method in brief: as §3
T3 sequence (whole entry): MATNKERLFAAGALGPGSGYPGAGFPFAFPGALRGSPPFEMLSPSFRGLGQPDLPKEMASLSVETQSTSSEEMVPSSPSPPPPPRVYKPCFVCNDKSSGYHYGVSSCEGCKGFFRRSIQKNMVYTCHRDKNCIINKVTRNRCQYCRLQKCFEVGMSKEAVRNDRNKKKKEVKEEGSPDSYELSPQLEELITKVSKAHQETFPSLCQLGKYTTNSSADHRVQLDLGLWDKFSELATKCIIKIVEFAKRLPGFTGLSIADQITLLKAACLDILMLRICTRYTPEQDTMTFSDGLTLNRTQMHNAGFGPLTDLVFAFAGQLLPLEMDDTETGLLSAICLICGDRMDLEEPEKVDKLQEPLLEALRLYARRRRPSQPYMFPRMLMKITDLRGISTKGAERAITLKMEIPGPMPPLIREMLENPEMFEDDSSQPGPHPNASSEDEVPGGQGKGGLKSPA

[9] = biological target: T4, Retinoic acid receptor beta (Homo sapiens) (UniProt P10826); assay: Activity at human RARbeta expressed in african green monkey CV1 cells assessed as enhanced Gal4 transactivation activity by luciferase reporter gene assay; type: cell-based; details: CV-1; method in brief: as §3
T4 sequence (whole entry): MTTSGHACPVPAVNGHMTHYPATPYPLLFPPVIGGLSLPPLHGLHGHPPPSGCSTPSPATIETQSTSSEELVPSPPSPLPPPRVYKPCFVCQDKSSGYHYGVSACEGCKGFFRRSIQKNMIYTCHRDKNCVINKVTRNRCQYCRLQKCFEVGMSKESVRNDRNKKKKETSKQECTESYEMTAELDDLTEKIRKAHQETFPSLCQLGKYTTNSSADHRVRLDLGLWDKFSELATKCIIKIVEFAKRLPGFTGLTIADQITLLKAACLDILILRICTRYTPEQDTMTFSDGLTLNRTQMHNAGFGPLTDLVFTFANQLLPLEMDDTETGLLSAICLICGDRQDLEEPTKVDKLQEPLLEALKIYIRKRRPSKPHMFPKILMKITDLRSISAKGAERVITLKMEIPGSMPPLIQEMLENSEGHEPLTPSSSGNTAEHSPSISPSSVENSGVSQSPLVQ

[10] = biological target: T4, Retinoic acid receptor beta (Homo sapiens); assay: Antagonist activity at human RARbeta expressed in african green monkey CV1 cells assessed as all-trans-retinoic acid-stimulated Gal4 transactivation activity by luciferase reporter gene assay; type: functional, cell-based; design: scale not given: the % may be the effect or the level left; details: CV-1; method in brief: as §2
MDA-MB-468 [11] = assay: Antiproliferative activity against estrogen-independent human MDA-MB-468 cells by MTT assay; type: functional, cell-based; details: TDE = time-dependent effect
Method in brief: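 MDA-MB-468 cells exposed to 2 µM compound in 0.5% FBS medium for 24, 48 or 72 h. Proliferation by MTT (A595) relative to DMSO control. Experiment repeated twice with triplicate time points; one representative experiment reported.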

MDA-MB-468 [12] = assay: Antiproliferative activity against estrogen-independent human MDA-MB-468 cells after 48 hrs by MTT assay; type: functional, cell-based; details: MDA-MB-468, 48 h; method in brief: as §1
PC-3 = assay: Antiproliferative activity against human PC3 cells after 48 hrs by MTT assay; type: functional, cell-based; details: PC-3, 48 h; method in brief: as §1
[13] = biological target: T3, Retinoic acid receptor gamma (Homo sapiens); assay: Antagonist activity at human RARgamma expressed in african green monkey CV1 cells assessed as all-trans-retinoic acid-stimulated Gal4 transactivation activity by luciferase reporter gene assay; type: functional, cell-based; design: scale not given: the % may be the effect or the level left; details: CV-1; method in brief: as §2
[14] = test system: Retinoid X receptor RXR-alpha (Mus musculus); assay: Activation of mouse RXRalpha expressed in african green monkey CV1 cells assessed as luciferase activity; details: CV-1
[15] = test system: Retinoid X receptor RXR-alpha (Mus musculus); assay: Inhibition of LGD-1069-mediated mouse RXRalpha activation expressed in african green monkey CV1 cells; details: CV-1
[16] = biological target: T5, Inhibitor of nuclear factor kappa-B kinase subunit beta (Homo sapiens, UniProt O14920); assay: Inhibition of purified recombinant histidine-HA-tagged IKK-beta expressed in SF9 cells
T5 sequence (O14920 whole entry): T1 sequence (whole entry)

Cc1ccc2nc(NCCN)c3ncc(C)n3c2c1
Activity [1]: Active

COCCOCOc1cc(O)c(C(=O)/C=C/c2ccc(C(=O)O)cc2)cc1C12CC3CC(CC(C3)C1)C2
IC50 (Jurkat [2]): 1890 nM
Activity [3]: inactive
Activity (MDA-MB-468 [4]): 40%
Activity [5]: Active
IC50 (T47D): 8000 nM
Activity [6]: inactive
Activity (Jurkat [7]): Active
Activity [8]: inactive
Activity [9]: inactive
Activity [10]: Active
Activity (MDA-MB-468 [11]): tde
IC50 (MDA-MB-468 [12]): 6080 nM
IC50 (PC-3): 2510 nM
Activity [13]: Active
Activity [14]: inactive
Activity [15]: inactive

COCCOCOc1ccc(C(=O)/C=C/c2ccc(C(=O)O)cc2)cc1C12CC3CC(CC(C3)C1)C2
IC50 (Jurkat [2]): 1200 nM
IC50 [16]: 7000 nM
Activity [3]: inactive
Activity [5]: Active
IC50 (T47D): 3270 nM
Activity [6]: inactive
Activity (Jurkat [7]): Active
Activity [8]: inactive
inhibition [1]: 65%
Activity [9]: inactive
Activity [10]: 30%
Activity (MDA-MB-468 [11]): tde
IC50 (MDA-MB-468 [12]): 2110 nM
IC50 (PC-3): 1480 nM
Activity [13]: 30%
Activity [14]: inactive
Activity [15]: inactive

CC1(C)CC=C(C#Cc2ccccc2)c2cc(/C=C/c3ccc(C(=O)O)cc3)ccc21
Activity [5]: Active
Activity [10]: Active
Activity [13]: Active
